Active and inactive are the calls of the source. The rule behind the calls is not given here.
How the values were obtained:
DNA [1] = test: Binding affinity to calf thymus DNA assessed as thermal stability in BPE buffer at 2 uM; format: nucleic-acid assay; conditions: Bos taurus
DNA [2] = test: Binding affinity to calf […] DNA assessed as thermal stability in cacodylate buffer at 12 uM; format: nucleic-acid assay
DNA [3] = test: Binding affinity to calf […] DNA assessed as thermal stability in cacodylate buffer containing 0.1 M NaCl at 12 uM; format: nucleic-acid assay
SK-BR-3 = test: Antiproliferative activity against human SKBR3 cells after 72 hrs; format: functional, cell-based; conditions: SK-BR-3, 72 h
Procedure, shortened: (§1)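 Cells grown in DMEM with 10% calf serum and 1 mM pyruvate, seeded at 5000 cells/well, left 24 h, then given increasing concentrations from DMSO stock in triplicate (DMSO-only controls) for 72 h. CellTiter 96 aqueous one-solution reagent added for 3 h at 37 °C, A540 read. IC50 taken as the concentration halving cell number versus controls, from triplicate means.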

BT-474 [4] = test: Antiproliferative activity against human BT474 cells after 72 hrs; format: functional, cell-based; conditions: BT-474, 72 h
T47D = test: Antiproliferative activity against human T47D cells after 72 hrs; format: functional, cell-based; procedure, shortened: as §1
Caspase-3 (Homo sapiens) = target: T1, Caspase-3 (Homo sapiens) (UniProt P42574); test: Increase in caspase 3 activation in human SKBR3 cells at 20 uM after 24 hrs; format: cell-based; conditions: SK-BR-3
T1 sequence (whole entry): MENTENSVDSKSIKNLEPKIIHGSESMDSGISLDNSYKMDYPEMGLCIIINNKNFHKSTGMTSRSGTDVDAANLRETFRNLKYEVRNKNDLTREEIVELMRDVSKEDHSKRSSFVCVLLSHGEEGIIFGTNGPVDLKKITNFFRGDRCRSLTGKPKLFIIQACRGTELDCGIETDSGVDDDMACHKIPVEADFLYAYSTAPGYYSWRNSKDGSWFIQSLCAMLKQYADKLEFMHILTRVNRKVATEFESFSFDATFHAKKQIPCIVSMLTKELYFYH
Procedure, shortened: (§2)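 SKBR3 cells seeded at 10^4 per well and exposed to compounds at 20 µM for 24 h. Controls run with and without 0.2% DMSO. Caspase-3/7 activity measured in homogeneous lysates with Caspase-Glo 3/7 reagent as luciferase luminescence.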

Caspase-7 (Homo sapiens) = target: T2, Caspase-7 (Homo sapiens) (UniProt P55210); test: Increase in caspase 7 activation in human SKBR3 cells at 20 uM after 24 hrs; format: cell-based; conditions: SK-BR-3; procedure, shortened: as §2
T2 sequence (whole entry): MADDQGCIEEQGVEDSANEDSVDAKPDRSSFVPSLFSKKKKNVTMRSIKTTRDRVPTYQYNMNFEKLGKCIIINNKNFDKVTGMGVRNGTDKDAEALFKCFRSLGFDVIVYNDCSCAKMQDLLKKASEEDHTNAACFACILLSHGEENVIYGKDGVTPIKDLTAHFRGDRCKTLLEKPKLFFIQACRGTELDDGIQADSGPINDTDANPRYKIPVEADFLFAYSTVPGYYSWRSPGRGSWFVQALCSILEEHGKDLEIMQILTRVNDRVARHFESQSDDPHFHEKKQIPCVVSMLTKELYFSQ

LNCaP = test: Antiproliferative activity against human LnCAP cells after 72 hrs; format: functional, cell-based
PC-3 = test: Antiproliferative activity against human PC3 cells after 72 hrs; format: functional, cell-based; conditions: PC-3, 72 h
HT-29 = test: Antiproliferative activity against human HT29 cells after 72 hrs; format: functional, cell-based; conditions: HT-29, 72 h; procedure, shortened: as §1
BT-474 [5] = test: Antitumor activity against human BT474 cells xenografted gamma C null NOG/SCID mouse assessed as reduction in tumor volume at 20 mg/kg, ip after 44 days; format: functional; design: scale not given: the % may be the effect or the level left; conditions: route intraperitoneal
Procedure, shortened: (§3)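 5 × 10^6 BT474 cells in Matrigel injected subcutaneously into the mammary gland of NOG/SCID mice. Once xenografts were established (10–15 days), mice got intraperitoneal doses in 0.9% NaCl every 3 days; controls got vehicle on the same schedule. Tumours measured by caliper, volume = 0.52(length × width²), five mice per group, percent volume change at day 44.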

BT-474 [6] = test: Antitumor activity against human BT474 cells xenografted in gamma C null NOG/SCID mouse assessed as reduction in tumor volume at 60 mg/kg, ip after 44 days; format: functional; design: scale not given: the % may be the effect or the level left; conditions: route intraperitoneal; procedure, shortened: as §3

SMILES | ΔTm (DNA [1]) | ΔTm (DNA [2]) | ΔTm (DNA [3]) | IC50 (SK-BR-3) | IC50 (BT-474 [4]) | IC50 (T47D) | Tm (DNA [1]) | Activity (Caspase-3 (Homo sapiens)) | Activity (Caspase-7 (Homo sapiens)) | IC50 (LNCaP) | IC50 (PC-3) | IC50 (HT-29) | Activity (BT-474 [5]) | Activity (BT-474 [6])
CCBr | 8.1 °C | 21 °C | 5 °C |  |  |  |  |  |  |  |  |  |  | 
CN1CCN(c2ccc3[nH]c(-c4ccc5[nH]c(-c6ccc(O)cc6)nc5c4)nc3c2)CC1 | 9 °C | 25.1 °C | 12 °C |  |  |  |  |  |  |  |  |  |  | 
N=C(N)NCCCCCCNCc1ccc2ccc3cccc4ccc1c2c34 |  | 34.1 °C | 12 °C | 4.8 µM | 29.2 µM | 2.2 µM | > 100 °C |  |  |  |  |  |  | 
NCc1ccc2c(c1)Cc1ccccc1-2 | 1 °C | 0.1 °C | 0 °C | > 40 µM |  |  |  | inactive | inactive |  |  |  |  | 
N=C(N)NCc1ccc2ccc3cccc4ccc1c2c34 | 8.1 °C | 19 °C | 6 °C | 11 µM | 33.9 µM | 43.7 µM |  |  |  | 93.3 µM | 43.7 µM | 39.8 µM |  | 
N=C(N)NCc1c2ccccc2cc2ccccc12 | 6.1 °C | 15 °C | 4 °C | 1.9 µM | 19.1 µM | 29.5 µM |  | Active | Active | 3.5 µM | 10 µM | > 100 µM |  | 
NCc1ccccc1 [BENZYLAMINE] | 0 °C | 0.1 °C | 0 °C | > 40 µM |  |  |  | inactive | inactive |  |  |  |  | 
N=C(N)NCc1cccs1 | 0.1 °C | 0 °C | 0 °C | > 40 µM | 95.5 µM | 85.1 µM |  |  |  | 64.6 µM | > 100 µM | > 100 µM |  | 
N=C(N)NCc1ccccc1 | 0.1 °C | 0.1 °C | 0 °C | > 40 µM | 47.9 µM | 83.2 µM |  | inactive | inactive | 43.7 µM | > 100 µM | > 100 µM |  | 
NCCCCNCc1c2ccccc2cc2ccccc12 | 13.1 °C | 26 °C | 8 °C | 3.3 µM |  |  |  |  |  |  |  |  |  | 
NCc1cccs1 | 0.1 °C | 0 °C | 0 °C | > 40 µM |  |  |  |  |  |  |  |  |  | 
N=C(N)NCCCNCCCCNCCCNCc1ccc2ccc3cccc4ccc1c2c34 |  | 39.1 °C | 16 °C | 25.3 µM | 34.6 µM | 8 µM | > 100 °C | inactive | inactive |  |  |  |  | 
NCc1c2ccccc2cc2ccccc12 | 3 °C | 9 °C | 1 °C | 25.5 µM |  |  |  | inactive | inactive |  |  |  |  | 
NCCCCNCc1ccc2ccc3cccc4ccc1c2c34 | 20.2 °C | 32.1 °C | 10 °C | 4.2 µM |  |  |  |  |  |  |  |  |  | 
N=C(N)NCc1ccc2c(c1)Cc1ccccc1-2 | 0 °C | 1 °C | 0 °C | 15.7 µM | 19.1 µM | 6.9 µM |  |  |  | 27.5 µM | 24 µM | 32.4 µM |  | 
N=C(N)NCCCCNCc1c2ccccc2cc2ccccc12 | 15.1 °C | 28.1 °C | 9 °C | 2.3 µM | 14.5 µM | 30.9 µM |  |  |  | 28.2 µM | 13.8 µM | 79.4 µM |  | 
NCc1ccc2ccc3cccc4ccc1c2c34 | 5 °C | 15 °C | 3 °C | 12 µM |  |  |  |  |  |  |  |  |  | 
N=C(N)NCCCCNCc1ccc2ccc3cccc4ccc1c2c34 |  | 34.2 °C | 12 °C | 1.9 µM | 16.2 µM | 2.2 µM | > 100 °C | Active | Active | 9.3 µM | 7.9 µM | 30.9 µM | 32% | 73%
